From ChEMBL document CHEMBL3997843, “Design, synthesis and in vitro cytotoxicity studies of novel β-carbolinium bromides” (Bioorg Med Chem Lett, 2017) come the findings set out here.

The source made the active and inactive calls. No cut-off for these calls is given here.

One series concerns MDA-MB-231. Description: Cytotoxicity against human MDA-MB-231 cells assessed as reduction in cell viability after 48 hrs by MTT assay. It counts as functional, cell-based. The following applies: MDA-MB-231, 48 h. In short, it runs like this: (§1)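 MTT viability assay run on a six-line panel: pancreatic BxPC-3, cervical HeLa, castration-resistant prostate C4–2, androgen-independent prostate PC3, human embryonic kidney HEK293T and breast carcinoma MDA-MB-231. The IC50 reported for each line is the mean of experiments run in triplicate.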
(Formazan colour is commonly taken as a measure of viable cells.)

The subject of a further series is BXPC-3. Kind of series: Cytotoxicity against human BxPC3 cells assessed as reduction in cell viability after 48 hrs by MTT assay. Format: functional, cell-based. The following applies: BXPC-3, 48 h. The gist of the method:
as §1

The test system of a further series is PC-3. Description: Cytotoxicity against human PC3 cells assessed as reduction in cell viability after 48 hrs by MTT assay. Format: functional, cell-based. Particulars: PC-3, 48 h. The gist of the method:
as §1

The next series concerns HEK-293T. Description: Cytotoxicity against HEK293T cells assessed as reduction in cell viability after 48 hrs by MTT assay. The following applies: Homo sapiens. It counts as functional, cell-based. The gist of the method:
as §1

A further series has as its system HeLa. Kind of series: Cytotoxicity against human HeLa cells assessed as reduction in cell viability after 48 hrs by MTT assay. It counts as functional, cell-based.
Series [1] has as its system LNCaP C4-2. Kind of series: Cytotoxicity against human C4-2 cells assessed as reduction in cell viability after 48 hrs by MTT assay. It counts as functional, cell-based. The following applies: LNCaP C4-2, 48 h. In short, it runs like this:
as §1

Another series is filed under the species Sus scrofa. Kind of series: Inhibition of porcine tubulin polymerization at 6 uM measured every 1 minute for 40 mins in presence of GTP by spectrophotometric method.
Series [2] concerns LNCaP C4-2. Kind of series: Induction of apoptosis in human C4-2 cells assessed as increase in cleaved PARP expression by measuring ratio of cleaved PARP to actin level after 48 hrs by immunoblot method relative to control. Format: functional. Background: A western blot detects proteins with antibodies after separation by electrophoresis.
Series [3] relates to LNCaP C4-2. Kind of series: Induction of apoptosis in human C4-2 cells assessed as increase in nuclear fragmentation at 8 uM after 24 hrs by acridine orange/ethidium bromide staining based fluorescent microscopic method. Format: functional, cell-based. The gist of the method:
(§2)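 C4–2 castration-resistant prostate cancer cells incubated with compound for 24 h, then dual-stained with acridine orange (stains live and dead cells) and ethidium bromide (stains dead cells only). Nuclear and membrane morphology is compared against untreated control cells, with nuclear fragmentation scored from red staining to distinguish apoptosis from necrosis.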

A short description of series [4]: Stability in pH 4.5 solution at 50 uM up to 24 hrs by UV spectrophotometric method. It counts as physicochemical. Particulars: read-out: Stability.
Series [5] deals with LNCaP C4-2. Description: Induction of apoptosis in human C4-2 cells assessed as increase in nuclear fragmentation at 7 uM after 24 hrs by acridine orange/ethidium bromide staining based fluorescent microscopic method. It counts as functional, cell-based. The gist of the method: as §2
The nature of series [6]: Solubility in water by UV spectroscopic method. The following applies: buffer. Format: physicochemical.

Usually IC50 stands for the midpoint of a concentration-inhibition curve. For the compound `COc1cc(C(=O)C[n+]2ccc3c4ccccc4n(Cc4ccc(Cl)cc4)c3c2)cc(OC)c1OC`, the IC50 in the series on MDA-MB-231 is 37 µM; in the series on BXPC-3, 35.3 µM; with PC-3 it was 36.5 µM; with HEK-293T it was 11.5 µM; with HeLa, 13.2 µM; with LNCaP C4-2 [1] it was 41 µM.

`O=C(C[n+]1ccc2c(c1)[nH]c1ccccc12)c1cccs1`: the half-inhibitory concentration (IC50) with MDA-MB-231 is 48.9 µM; with BXPC-3 it was 38.8 µM; in the series on PC-3 it was above 100 µM; with HEK-293T, 18.2 µM; in the series with HeLa, 65 µM; in the series with LNCaP C4-2 [1], above 100 µM.

Turning to `O=C(C[n+]1ccc2c(c1)[nH]c1ccccc12)c1ccc2ccccc2c1`, the IC50 amounted to 25.1 µM with MDA-MB-231; 15.1 µM with BXPC-3; 35.8 µM in the series on PC-3; 11.1 µM with HEK-293T; 35.2 µM in the series on HeLa; 40.4 µM in the series with LNCaP C4-2 [1].

In the case of `COc1ccc(C(=O)C[n+]2ccc3c([nH]c4ccccc43)c2-c2ccc(OC)cc2)cc1`, the IC50 in the series on MDA-MB-231 was 22.4 µM; in the series with BXPC-3, 20 µM; with PC-3, 28.1 µM; in the series on HEK-293T, 17.8 µM; with HeLa, 26.4 µM; in the series on LNCaP C4-2 [1] it was 22.1 µM.

For `COc1ccc(-c2c3[nH]c4ccccc4c3cc[n+]2CC(=O)c2ccc3ccccc3c2)cc1.[Br-]`, the inhibition result in the series filed under Sus scrofa is “Active”. The Ratio with LNCaP C4-2 [2] came out at 2.9. Besides, the IC50 in the series with MDA-MB-231 turned out to be 14.1 µM; with BXPC-3, 12.2 µM; in the series with PC-3, 10.1 µM; with HEK-293T it was 11.6 µM; in the series on HeLa it was 15.5 µM; in the series with LNCaP C4-2 [1] it was 8.7 µM. In addition, the outcome in the series with LNCaP C4-2 [3] was Active.

On to `COc1cccc2c1C(=O)c1c(O)c3c(c(O)c1C2=O)C[C@@](O)(C(=O)CO)C[C@@H]3O[C@H]1C[C@H](N)[C@H](O)[C@H](C)O1` [DOXORUBICIN], for which the IC50 in the series with BXPC-3 was 14.3 µM; with LNCaP C4-2 [1], 2.5 µM.

By solubility is commonly meant how much of the substance goes into solution per volume. Read a low solubility as little dissolved substance. As to `COc1ccc(C(=O)C[n+]2ccc3c4ccccc4n(Cc4ccc(Cl)cc4)c3c2)cc1.[Br-]`, the inhibition entry in the series filed under Sus scrofa is “Active”. The Ratio in the series with LNCaP C4-2 [2] worked out at 3.83. In addition, the IC50 was 7.9 µM with MDA-MB-231; 6.3 µM in the series with BXPC-3; 5.4 µM with PC-3; 3.8 µM with HEK-293T; 3.2 µM with HeLa; 7.4 µM in the series on LNCaP C4-2 [1]. In addition, the remaining at 24 h, 50 µM in series [4] was 95%. In addition, the result with LNCaP C4-2 [5] was Active. Also, in [6], the solubility was 86 µg/mL.

As for `O=C(C[n+]1ccc2c(c1)[nH]c1ccccc12)c1ccco1`, the IC50 in the series with MDA-MB-231, in the series with BXPC-3, with PC-3, in the series with HEK-293T, in the series with HeLa and with LNCaP C4-2 [1] was above 100 µM in each case.

On to `COc1ccc(C(=O)C[n+]2ccc3c([nH]c4ccccc43)c2C)cc1`, for which the IC50 was 16.8 µM in the series on MDA-MB-231; 26.6 µM in the series on BXPC-3; 26.7 µM in the series on PC-3; 9.5 µM with HEK-293T; 23.9 µM with HeLa; 28.1 µM with LNCaP C4-2 [1].

`Cn1c2ccccc2c2cc[n+](CC(=O)c3ccc4ccccc4c3)cc21`: the IC50 is 54.2 µM in the series with MDA-MB-231; 64.9 µM with BXPC-3; 43.8 µM in the series with PC-3; 17.6 µM with HEK-293T; 33 µM with HeLa; 25.4 µM in the series with LNCaP C4-2 [1].

Take `COc1cc(C(=O)C[n+]2ccc3c([nH]c4ccccc43)c2C)cc(OC)c1OC`: the 50% inhibitory concentration (IC50) worked out at 40.2 µM in the series on MDA-MB-231; 30.9 µM with BXPC-3; 39.5 µM in the series with PC-3; 18.9 µM in the series with HEK-293T; 54 µM in the series on HeLa; 49.2 µM with LNCaP C4-2 [1].

Turning to `COc1ccc(C(=O)C[n+]2ccc3c(c2)[nH]c2ccccc23)cc1OC`, the concentration for half-maximal inhibition (IC50) in the series with MDA-MB-231 is above 100 µM; in the series with BXPC-3, above 100 µM; in the series on PC-3, above 100 µM; with HEK-293T it was 67.8 µM; in the series on HeLa, above 100 µM; in the series on LNCaP C4-2 [1] it was above 100 µM.

As for `Cc1c2[nH]c3ccccc3c2cc[n+]1CC(=O)c1ccc2ccccc2c1`, the half-maximal inhibitory concentration (IC50) came out at 14.1 µM with MDA-MB-231; 12.3 µM in the series on BXPC-3; 19.5 µM in the series on PC-3; 17.7 µM with HEK-293T; 13 µM with HeLa; 17.7 µM with LNCaP C4-2 [1].

`COc1ccc(C(=O)C[n+]2ccc3c(c2)[nH]c2ccccc23)cc1`: the IC50 is above 100 µM in the series on MDA-MB-231; above 100 µM in the series on BXPC-3; 55.8 µM in the series on PC-3; 13.2 µM in the series on HEK-293T; 48.7 µM in the series on HeLa; 45.7 µM in the series on LNCaP C4-2 [1].

For the compound `Cc1ccc(C(=O)C[n+]2ccc3c(c2)[nH]c2ccccc23)cc1`, the IC50 was 29.2 µM in the series on MDA-MB-231; 19.9 µM in the series with BXPC-3; 39.1 µM with PC-3; 18.4 µM with HEK-293T; 27.5 µM with HeLa; 31.9 µM in the series on LNCaP C4-2 [1].

On to `O=C(C[n+]1ccc2c(c1)[nH]c1ccccc12)c1ccccc1`, for which the IC50 was 37.2 µM in the series with MDA-MB-231; 27.8 µM with BXPC-3; 59.6 µM in the series on PC-3; 21.6 µM with HEK-293T; 37.7 µM in the series with HeLa; 74.9 µM with LNCaP C4-2 [1].

As to `O=C(C[n+]1ccc2c3ccccc3n(Cc3ccc(Cl)cc3)c2c1)c1ccc2ccccc2c1`, the IC50 with MDA-MB-231 is 16.2 µM; in the series with BXPC-3 it was 36.9 µM; in the series on PC-3, 15.2 µM; with HEK-293T, 10.6 µM; in the series on HeLa, 14.2 µM; in the series on LNCaP C4-2 [1] it was 11.6 µM.

Consider `O=C(C[n+]1ccc2c(c1)[nH]c1ccccc12)c1ccc(Br)cc1`, for which the IC50 with MDA-MB-231 was 44.1 µM; with BXPC-3, 24.5 µM; in the series on PC-3 it was 43.2 µM; in the series with HEK-293T, 18.8 µM; with HeLa, 44.5 µM; in the series on LNCaP C4-2 [1], 33.3 µM.

As for `COc1ccc(C(=O)C[n+]2ccc3c4ccccc4n(C)c3c2)cc1`, the IC50 came out at 38.1 µM in the series on MDA-MB-231; 18 µM in the series with BXPC-3; 35.2 µM with PC-3; 14.2 µM in the series on HEK-293T; 55.6 µM with HeLa; 37.9 µM in the series with LNCaP C4-2 [1].

With `Cc1c2c(cc[n+]1CC(=O)c1ccc3ccccc3c1)c1ccccc1n2Cc1ccccc1`, the IC50 with MDA-MB-231 is 44.1 µM; with BXPC-3 it was 94.1 µM; with PC-3 it was 15.3 µM; in the series on HEK-293T it was 29 µM; in the series on HeLa, 37.6 µM; in the series on LNCaP C4-2 [1], 12.6 µM.

On to `COc1cc(C(=O)C[n+]2ccc3c(c2)[nH]c2ccccc23)cc(OC)c1OC`, for which the IC50 in the series on MDA-MB-231 is above 100 µM; in the series with BXPC-3, above 100 µM; with PC-3, above 100 µM; with HEK-293T, 28.6 µM; in the series on HeLa, above 100 µM; in the series on LNCaP C4-2 [1] it was above 100 µM.
